# Data from ChEMBL document CHEMBL4622996, “Discovery of Vixotrigine: A Novel Use-Dependent Sodium Channel Blocker for the Treatment of Trigeminal Neuralgia” (ACS Med Chem Lett, 2020).
# What was measured:
# [1] = Toxicity in rat assessed as sedation by measuring spontaneous locomotor activity at 100 to 300 mg/kg, po; type: organism-based; conditions: in vivo
# How it was run: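 Male rats, spontaneous locomotor activity test; oral doses 60, 100 or 300 mg/kg given 30 min before the session; plasma sampled 60 min postdose at 60 mg/kg.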
# [2] = Oral bioavailability in monkey at 3 mg/kg; type: ADME, organism-based, Macaca mulatta; conditions: rhesus monkey, in vivo
# [3] = Volume of distribution in steady state in rat at 0.5 mg/kg, iv; type: ADME, organism-based; conditions: in vivo, read-out: Vdss
# [4] = Tmax in monkey at 3 mg/kg, po; type: ADME, organism-based, Macaca mulatta; conditions: rhesus monkey, in vivo
# [5] = Aqueous solubility of the compound in FeSSIF; type: physicochemical
# [6] = biological target: T1, Cytochrome P450 2C8 (Homo sapiens, UniProt P10632); assay: Inhibition of CYP2C8 (unknown origin); type: ADME
# T1 sequence (P10632 whole entry): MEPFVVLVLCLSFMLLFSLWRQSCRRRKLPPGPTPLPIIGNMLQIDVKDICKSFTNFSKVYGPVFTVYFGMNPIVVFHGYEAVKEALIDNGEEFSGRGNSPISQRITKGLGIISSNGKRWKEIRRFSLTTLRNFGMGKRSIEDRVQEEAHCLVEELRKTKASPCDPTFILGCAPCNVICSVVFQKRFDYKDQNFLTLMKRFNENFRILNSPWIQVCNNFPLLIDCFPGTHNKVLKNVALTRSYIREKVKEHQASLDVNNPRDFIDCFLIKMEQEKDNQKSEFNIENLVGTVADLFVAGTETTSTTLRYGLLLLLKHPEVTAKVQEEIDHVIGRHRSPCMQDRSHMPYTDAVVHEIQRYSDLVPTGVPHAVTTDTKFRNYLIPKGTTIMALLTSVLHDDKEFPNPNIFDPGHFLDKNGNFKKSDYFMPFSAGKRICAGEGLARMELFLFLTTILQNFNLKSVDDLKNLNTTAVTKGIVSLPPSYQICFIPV
# [7] = biological target: T2, Solute carrier family 22 member 2 (Homo sapiens, UniProt O15244); assay: Inhibition of OCT2 (unknown origin)
# T2 sequence (O15244 whole entry): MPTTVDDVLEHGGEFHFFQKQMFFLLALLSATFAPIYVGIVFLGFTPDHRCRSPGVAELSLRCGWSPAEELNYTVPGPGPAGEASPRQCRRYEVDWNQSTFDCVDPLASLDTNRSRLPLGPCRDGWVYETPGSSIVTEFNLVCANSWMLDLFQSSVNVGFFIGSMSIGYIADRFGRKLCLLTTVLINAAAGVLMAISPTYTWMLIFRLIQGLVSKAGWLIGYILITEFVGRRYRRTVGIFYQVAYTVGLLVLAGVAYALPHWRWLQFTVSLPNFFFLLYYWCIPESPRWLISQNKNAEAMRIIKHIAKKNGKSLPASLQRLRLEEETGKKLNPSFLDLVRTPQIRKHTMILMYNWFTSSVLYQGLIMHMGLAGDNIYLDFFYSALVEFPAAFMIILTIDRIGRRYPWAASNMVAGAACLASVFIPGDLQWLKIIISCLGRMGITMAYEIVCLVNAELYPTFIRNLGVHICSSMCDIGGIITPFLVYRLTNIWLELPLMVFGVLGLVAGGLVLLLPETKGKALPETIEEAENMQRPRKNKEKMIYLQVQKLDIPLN
# [8] = biological target: T3, Cytochrome P450 1A2 (Homo sapiens, UniProt P05177); assay: Inhibition of CYP1A2 (unknown origin); type: ADME
# T3 sequence (P05177 whole entry): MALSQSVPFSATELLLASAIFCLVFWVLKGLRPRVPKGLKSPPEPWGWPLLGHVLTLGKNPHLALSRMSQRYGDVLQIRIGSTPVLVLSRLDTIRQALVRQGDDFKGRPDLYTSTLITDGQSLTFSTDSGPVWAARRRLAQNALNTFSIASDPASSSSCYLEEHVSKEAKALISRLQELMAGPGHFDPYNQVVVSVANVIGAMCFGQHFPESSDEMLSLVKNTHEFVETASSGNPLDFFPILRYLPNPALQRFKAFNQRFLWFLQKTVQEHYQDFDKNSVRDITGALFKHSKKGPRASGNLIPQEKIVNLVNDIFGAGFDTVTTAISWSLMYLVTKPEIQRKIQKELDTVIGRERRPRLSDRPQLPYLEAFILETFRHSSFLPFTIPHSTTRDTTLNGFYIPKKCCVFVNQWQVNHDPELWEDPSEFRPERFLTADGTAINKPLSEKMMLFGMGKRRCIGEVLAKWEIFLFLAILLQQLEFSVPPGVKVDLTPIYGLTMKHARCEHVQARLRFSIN
# [9] = biological target: T4, Cytochrome P450 2B6 (Homo sapiens, UniProt P20813); assay: Inhibition of CYP2B6 (unknown origin); type: ADME
# T4 sequence (P20813 whole entry): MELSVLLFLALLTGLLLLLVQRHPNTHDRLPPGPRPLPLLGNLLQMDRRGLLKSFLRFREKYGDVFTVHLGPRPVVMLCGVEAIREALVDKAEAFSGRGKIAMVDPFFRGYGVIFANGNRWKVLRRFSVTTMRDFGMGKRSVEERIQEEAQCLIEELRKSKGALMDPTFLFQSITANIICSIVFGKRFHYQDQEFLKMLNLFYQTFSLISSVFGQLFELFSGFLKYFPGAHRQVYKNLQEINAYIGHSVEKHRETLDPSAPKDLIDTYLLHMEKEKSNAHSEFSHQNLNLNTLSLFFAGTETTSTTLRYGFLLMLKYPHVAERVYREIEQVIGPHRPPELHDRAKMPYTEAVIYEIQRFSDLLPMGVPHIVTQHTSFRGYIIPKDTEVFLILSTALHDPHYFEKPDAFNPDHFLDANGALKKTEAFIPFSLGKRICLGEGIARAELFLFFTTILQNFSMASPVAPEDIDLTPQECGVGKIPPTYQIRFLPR
smiles,measurement,setting,value
Cl.NC(=O)[C@@H]1CC[C@H](c2ccc(OCc3ccccc3F)cc2)N1 [RAXATRIGINE HYDROCHLORIDE],Activity,[1],Toxic
same,bioavailability,[2],42%
same,Vd,[3],2 L/kg
same,Tmax,[4],2 h
same,solubility,[5],6900 µg/mL
same,IC50,[6],> 100 µM
same,inhibition (INH),[7],Not Active
same,IC50,[8],13 µM
same,IC50,[9],31 µM
